Reference: ChEMBL document CHEMBL5247599, “New β-arylchalcogeno amines with procognitive properties targeting Carbonic Anhydrases and Monoamine Oxidases” (Eur J Med Chem, 2022)

Legend:
[1] = biological target: Carbonic anhydrase 2 (Homo sapiens) (UniProt P00918); assay: Binding affinity to human CA2 by phenol red dye based stopped flow CO2 hydration assay
In short: (§1)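 Purified recombinant human CA isoforms. CA-catalysed CO2 hydration was followed by stopped-flow with phenol red at 557 nm, taking initial rates over 10–100 s from at least six traces of the first 5–10% of reaction. Uncatalysed rates were subtracted. Activator stocks were 0.1 mM in deionised water, diluted down to 0.1 nM in assay buffer. K_A came from non-linear least-squares Michaelis–Menten fitting.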

[2] = biological target: Carbonic anhydrase 3 (Homo sapiens) (UniProt P07451); assay: Binding affinity to human CA3 by phenol red dye based stopped flow CO2 hydration assay; conditions: filed as activator; in short: as §1
Chain of Carbonic anhydrase 3 (Homo sapiens) (P07451 whole entry): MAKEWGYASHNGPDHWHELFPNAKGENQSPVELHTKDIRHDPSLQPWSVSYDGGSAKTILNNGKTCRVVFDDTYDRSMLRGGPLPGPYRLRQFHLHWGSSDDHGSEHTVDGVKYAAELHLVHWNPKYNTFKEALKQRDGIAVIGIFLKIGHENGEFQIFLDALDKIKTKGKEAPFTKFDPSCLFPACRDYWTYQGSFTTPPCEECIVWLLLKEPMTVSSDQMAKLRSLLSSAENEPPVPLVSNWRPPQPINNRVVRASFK

[3] = biological target: Carbonic anhydrase 5B, mitochondrial (Homo sapiens) (UniProt Q9Y2D0); assay: Binding affinity to human CA5b by phenol red dye based stopped flow CO2 hydration assay; conditions: filed as activator; in short: as §1
Chain of Carbonic anhydrase 5B, mitochondrial (Homo sapiens) (Q9Y2D0 whole entry): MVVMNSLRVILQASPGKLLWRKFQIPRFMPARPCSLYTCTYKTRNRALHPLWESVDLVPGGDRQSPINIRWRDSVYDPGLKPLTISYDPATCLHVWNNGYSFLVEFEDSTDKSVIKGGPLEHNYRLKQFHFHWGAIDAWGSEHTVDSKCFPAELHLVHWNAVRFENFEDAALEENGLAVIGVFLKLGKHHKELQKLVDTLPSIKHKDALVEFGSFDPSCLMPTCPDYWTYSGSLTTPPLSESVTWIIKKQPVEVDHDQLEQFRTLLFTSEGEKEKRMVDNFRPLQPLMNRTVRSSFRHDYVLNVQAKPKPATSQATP

[4] = biological target: Carbonic anhydrase 6 (Homo sapiens) (UniProt P23280); assay: Binding affinity to human CA6 by phenol red dye based stopped flow CO2 hydration assay; conditions: filed as activator; in short: as §1
Chain of Carbonic anhydrase 6 (Homo sapiens) (P23280 whole entry): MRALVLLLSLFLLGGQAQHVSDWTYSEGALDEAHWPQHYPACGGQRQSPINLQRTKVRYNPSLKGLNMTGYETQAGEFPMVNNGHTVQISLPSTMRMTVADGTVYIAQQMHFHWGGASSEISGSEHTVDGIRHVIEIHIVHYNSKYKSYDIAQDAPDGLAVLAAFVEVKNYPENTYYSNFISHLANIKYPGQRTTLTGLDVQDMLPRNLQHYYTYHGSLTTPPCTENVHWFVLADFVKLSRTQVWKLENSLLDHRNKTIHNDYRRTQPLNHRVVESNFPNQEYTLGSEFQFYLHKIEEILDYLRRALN

[5] = biological target: Carbonic anhydrase 7 (Homo sapiens) (UniProt P43166); assay: Binding affinity to human CA7 by phenol red dye based stopped flow CO2 hydration assay; conditions: filed as activator; in short: as §1
Chain of Carbonic anhydrase 7 (Homo sapiens) (P43166 whole entry): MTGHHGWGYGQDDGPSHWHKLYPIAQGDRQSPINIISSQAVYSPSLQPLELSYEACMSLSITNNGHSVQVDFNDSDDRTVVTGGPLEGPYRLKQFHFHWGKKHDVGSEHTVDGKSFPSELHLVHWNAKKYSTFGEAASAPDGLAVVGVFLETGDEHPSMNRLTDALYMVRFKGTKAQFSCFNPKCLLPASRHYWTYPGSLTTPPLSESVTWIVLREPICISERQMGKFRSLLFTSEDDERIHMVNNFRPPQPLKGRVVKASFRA

[6] = biological target: Carbonic anhydrase 12 (Homo sapiens) (UniProt O43570); assay: Binding affinity to human CA12 by phenol red dye based stopped flow CO2 hydration assay; conditions: filed as activator; in short: as §1
Chain of Carbonic anhydrase 12 (Homo sapiens) (O43570 whole entry): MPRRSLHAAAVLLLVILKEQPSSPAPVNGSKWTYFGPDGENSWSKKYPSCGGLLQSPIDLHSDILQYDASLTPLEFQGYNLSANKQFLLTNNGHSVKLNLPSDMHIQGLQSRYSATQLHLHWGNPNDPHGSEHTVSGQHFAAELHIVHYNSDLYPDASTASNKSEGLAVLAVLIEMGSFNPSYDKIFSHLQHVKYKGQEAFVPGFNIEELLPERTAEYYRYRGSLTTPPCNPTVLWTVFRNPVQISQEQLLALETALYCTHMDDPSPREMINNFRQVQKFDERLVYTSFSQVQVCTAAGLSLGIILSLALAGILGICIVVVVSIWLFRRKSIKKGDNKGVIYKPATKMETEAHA

[7] = biological target: Carbonic anhydrase 13 (Homo sapiens) (UniProt Q8N1Q1); assay: Binding affinity to human CA13 by phenol red dye based stopped flow CO2 hydration assay; conditions: filed as activator; in short: as §1
Chain of Carbonic anhydrase 13 (Homo sapiens) (Q8N1Q1 whole entry, looked up): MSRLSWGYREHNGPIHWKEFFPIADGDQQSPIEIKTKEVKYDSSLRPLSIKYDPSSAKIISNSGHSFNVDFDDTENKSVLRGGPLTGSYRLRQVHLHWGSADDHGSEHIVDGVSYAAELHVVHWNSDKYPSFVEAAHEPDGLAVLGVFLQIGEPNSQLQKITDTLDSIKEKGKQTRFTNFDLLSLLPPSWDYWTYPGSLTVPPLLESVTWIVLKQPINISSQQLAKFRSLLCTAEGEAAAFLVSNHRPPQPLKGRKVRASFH

[8] = biological target: Carbonic anhydrase 14 (Homo sapiens) (UniProt Q9ULX7); assay: Binding affinity to human CA14 by phenol red dye based stopped flow CO2 hydration assay; conditions: filed as activator; in short: as §1
Chain of Carbonic anhydrase 14 (Homo sapiens) (Q9ULX7 whole entry): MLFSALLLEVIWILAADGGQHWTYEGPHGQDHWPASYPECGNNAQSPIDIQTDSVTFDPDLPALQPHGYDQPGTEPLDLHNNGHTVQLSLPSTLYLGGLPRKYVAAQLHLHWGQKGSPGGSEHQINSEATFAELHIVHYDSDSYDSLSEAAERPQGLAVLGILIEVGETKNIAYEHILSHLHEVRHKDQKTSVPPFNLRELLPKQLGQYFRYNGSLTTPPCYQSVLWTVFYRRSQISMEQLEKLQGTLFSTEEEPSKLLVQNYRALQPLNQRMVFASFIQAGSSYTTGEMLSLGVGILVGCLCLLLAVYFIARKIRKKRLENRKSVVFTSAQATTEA

[9] = biological target: T1, Amine oxidase [flavin-containing] A (Homo sapiens, UniProt P21397); assay: Inhibition of human recombinant MAO-A assessed as inhibition of 4-hydroxyquinoline formation using kynuramine as substrate by fluorescence spectrophotometry analysis
T1 sequence (P21397 whole entry): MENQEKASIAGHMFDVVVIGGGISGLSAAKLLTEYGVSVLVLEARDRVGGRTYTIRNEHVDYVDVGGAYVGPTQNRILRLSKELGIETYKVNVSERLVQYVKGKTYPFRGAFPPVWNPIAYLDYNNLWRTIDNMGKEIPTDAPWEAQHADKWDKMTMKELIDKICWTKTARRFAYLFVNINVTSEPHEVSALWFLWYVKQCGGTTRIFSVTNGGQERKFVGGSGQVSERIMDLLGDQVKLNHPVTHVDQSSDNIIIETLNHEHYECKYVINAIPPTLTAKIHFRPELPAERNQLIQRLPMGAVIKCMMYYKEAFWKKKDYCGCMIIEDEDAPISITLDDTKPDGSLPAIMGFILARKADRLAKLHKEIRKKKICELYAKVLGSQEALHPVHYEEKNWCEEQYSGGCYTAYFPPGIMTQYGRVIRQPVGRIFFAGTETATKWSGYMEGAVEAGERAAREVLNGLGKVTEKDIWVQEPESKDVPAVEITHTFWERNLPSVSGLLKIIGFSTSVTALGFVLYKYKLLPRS
In short: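 Recombinant human MAO-A with kynuramine as substrate. The 4-hydroxyquinoline product was quantified by fluorescence spectrophotometry, and IC50 values were determined.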

[10] = biological target: T2, Amine oxidase [flavin-containing] B (Homo sapiens, UniProt P27338)
T2 sequence (P27338 whole entry): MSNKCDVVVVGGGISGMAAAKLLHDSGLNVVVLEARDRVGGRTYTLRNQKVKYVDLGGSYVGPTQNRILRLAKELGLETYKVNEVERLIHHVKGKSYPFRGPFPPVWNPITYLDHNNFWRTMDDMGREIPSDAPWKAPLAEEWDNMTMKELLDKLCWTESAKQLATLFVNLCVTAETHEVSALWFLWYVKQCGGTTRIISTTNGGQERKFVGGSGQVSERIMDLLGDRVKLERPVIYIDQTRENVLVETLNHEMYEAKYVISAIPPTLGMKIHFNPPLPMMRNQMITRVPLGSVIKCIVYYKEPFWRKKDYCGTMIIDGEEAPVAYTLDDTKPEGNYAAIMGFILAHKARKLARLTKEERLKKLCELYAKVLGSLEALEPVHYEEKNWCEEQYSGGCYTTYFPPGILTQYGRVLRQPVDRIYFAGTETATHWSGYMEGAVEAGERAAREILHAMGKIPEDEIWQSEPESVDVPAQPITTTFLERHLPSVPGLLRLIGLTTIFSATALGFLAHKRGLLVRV

Mus musculus [11] = assay: Pro-cognitive activity in C57Bl6 mouse assessed as attenuation of long-term memory deficit by measuring increase in exploration time for novel object by measuring discrimination index at 50 nmol/uL, icv measured after 24 hrs by novel object recognition test; format: functional
In short: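 Novel object recognition in adult male C57Bl6 mice. Habituation was 10 min in an empty arena. Twenty-four hours later, mice explored two identical objects for 5 min, then received an immediate 5 µL lateral-ventricle infusion at 1 µL/min. A 5-min retention test with one familiar and one novel object followed 24 h later. Scores were % exploration time and DI = (tN−tF)/(tN+tF).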

Mus musculus [12] = assay: Pro-cognitive activity in C57Bl6 mouse assessed as attenuation of long-term memory deficit by measuring increase in exploration time for novel juvenile by measuring discrimination index at 25 nmol/uL, icv measured after 48 hrs by novel object recognition test; format: functional
In short: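 Social recognition in adult male C57Bl6 mice with intracerebroventricular cannulae. Habituation was 10 min with two empty cups. Twenty-four hours later, a novel 3–4-week-old juvenile was placed under one cup for 10 min of exploration, followed immediately by a 5 µL infusion at 1 µL/min. Retention 48 h later offered familiar versus novel juvenile, scoring snout-to-cup contact. DI = (tN−tF)/(tN+tF).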

[13] = Toxicity in C57Bl6 mouse assessed as reduction in distance travel at 50 nmol/uL administered directly into lateral ventricle by open field test; conditions: in vivo, icv_or_intrathecal
In short: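 Cannulated adult male C57Bl6 mice were placed in a 60×70 cm open-field arena 30 min after a 5 µL lateral-ventricle infusion. Total distance travelled over a 5-min session was recorded by overhead video tracking.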

[14] = Toxicity in overnight fasted C57Bl6 mouse assessed as reduction in food intake at 50 nmol/uL administered directly into lateral ventricle measured for 2 hrs; conditions: in vivo, icv_or_intrathecal
In short: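 Overnight-fasted male C57Bl6 mice received a lateral-ventricle infusion. Food was presented 30 min later, and intake was recorded at 0.5 h intervals over 2 h as cumulative consumption corrected for body weight; n = 8–9 per group.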

Mus musculus [15] = assay: Pro-cognitive activity in C57Bl6 mouse assessed as attenuation of long-term memory deficit by measuring increase in exploration time for novel object by measuring discrimination index at 25 nmol/uL, icv measured after 24 hrs by novel object recognition test

Compound: CC(N)CSc1ccccc1 (stereo not given)
- Ka [1]: > 100 µM
- Ka [2]: 26.8 µM
- Ka [3]: 18.7 µM
- Ka [4]: 70.9 µM
- Ka [5]: 23.4 µM
- Ka [6]: 43.3 µM
- Ka [7]: 82.4 µM
- Ka [8]: 9.8 µM
- IC50 [9]: 4.72 µM
- IC50 [10]: 57.3 µM
- Activity_index (Mus musculus [11]): 0.185
- Activity_index (Mus musculus [12]): 0.038
- Activity [13]: Non-Toxic
- Activity [14]: Non-Toxic
- Activity_index (Mus musculus [15]): 0.111
